Source: PubChem
Only some compounds are listed: those with a hit (about 2.3% of all), similar ones and a draw of the others.
TRPC6 inh – inhibitors of mouse TRPC6 channel; Q61143; HEK293-TRPC6, membrane potential dye, ACh-evoked depolarization; active compounds read low; B-score at 10 µM; actives 1.1% (n = 310,000); AID 2553;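 active means B-score under library mean minus 3 SD, initial fluorescence not abnormally high, positive integrated signal ratio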;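 further: B-score derived from integrated fluorescence ratio over the kinetic read; more negative B-score means stronger inhibition of depolarization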
TRPC6 activator – activators of mouse TRPC6 channel | Q61143 | HEK293-TRPC6 membrane potential dye fluorescence; active compounds read high | B-score at 10 µM | actives 0.13% (n = 310,000) | AID 2550;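 active means B-score of the integrated fluorescence ratio above library mean plus 3 SD, and starting fluorescence ratio within library mean plus 5 SD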;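 further: higher score means more depolarization so channel activation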
TRPC4 inh – TRPC4 (mouse) channel inhibition. B-score at 10 µM. HEK293 TRPC4beta/mu-opioid, DAMGO-evoked Fluo4 calcium flux; active compounds read low. actives 0.39% (n = 300,000);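 active means B-score over 3 SD under the library average, no early fluorescence shift, positive overall ratio signal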
Target sequence (Q9QUQ5 whole entry, looked up): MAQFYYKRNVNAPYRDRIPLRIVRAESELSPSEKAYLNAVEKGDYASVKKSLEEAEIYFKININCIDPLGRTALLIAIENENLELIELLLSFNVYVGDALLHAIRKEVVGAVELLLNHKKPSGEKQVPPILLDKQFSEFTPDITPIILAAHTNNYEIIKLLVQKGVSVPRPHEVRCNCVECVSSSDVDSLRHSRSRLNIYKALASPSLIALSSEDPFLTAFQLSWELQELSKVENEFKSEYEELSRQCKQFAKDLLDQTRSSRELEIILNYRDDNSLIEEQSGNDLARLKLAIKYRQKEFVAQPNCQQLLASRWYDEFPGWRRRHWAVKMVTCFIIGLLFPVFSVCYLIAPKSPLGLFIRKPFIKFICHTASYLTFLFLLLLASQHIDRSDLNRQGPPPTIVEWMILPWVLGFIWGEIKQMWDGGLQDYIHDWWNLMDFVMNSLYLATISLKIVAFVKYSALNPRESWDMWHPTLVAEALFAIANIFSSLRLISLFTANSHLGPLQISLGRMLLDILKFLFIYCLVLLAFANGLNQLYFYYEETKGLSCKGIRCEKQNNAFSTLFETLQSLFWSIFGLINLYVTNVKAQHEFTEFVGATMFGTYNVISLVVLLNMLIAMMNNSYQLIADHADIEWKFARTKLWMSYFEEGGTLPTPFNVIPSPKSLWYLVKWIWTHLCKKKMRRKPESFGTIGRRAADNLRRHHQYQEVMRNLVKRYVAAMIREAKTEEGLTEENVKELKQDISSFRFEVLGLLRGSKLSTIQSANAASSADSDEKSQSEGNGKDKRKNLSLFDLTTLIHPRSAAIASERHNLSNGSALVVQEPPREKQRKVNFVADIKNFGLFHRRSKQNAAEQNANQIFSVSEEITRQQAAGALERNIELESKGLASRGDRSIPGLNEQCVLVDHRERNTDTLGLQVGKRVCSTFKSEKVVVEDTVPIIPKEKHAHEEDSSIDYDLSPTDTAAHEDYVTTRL
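Assay system – HEK293 line stably carrying TRPC4beta and mu-opioid receptor · Doses – single dose · Detection – Fluo4 calcium-dye fluorescence, kinetic read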
TRPC4 agonist – opens the mouse TRPC4 cation channel; Q9QUQ5; HEK293 TRPC4beta/mu-opioid, Fluo4 calcium fluorescence; active compounds read high; B-score at 10 µM; actives 0.49% (n = 310,000); AID 2237;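 active means B-score above 5 SD of library B-scores, and initial fluorescence ratio not above library mean plus 5 SD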;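 further: positive B-score marks a calcium rise read as TRPC4 activation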
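Assay system: HEK293 cells stably co-expressing mouse TRPC4beta and mu-opioid receptor / Timing: Fluo4 dye loading 45 min at room temperature, 110 s recording / Signal: Fluo4 calcium-sensitive dye fluorescence, kinetic, 1 Hz baseline / Read-out: integrated baseline-normalised fluorescence ratio, converted to per-well B score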
TRPC4 PAM – allosteric potentiators of mouse TRPC4 channel; Q9QUQ5; HEK293 TRPC4beta/mu-opioid, DAMGO EC20, Fluo-4 Ca2+ flux; active compounds read high; B-score at 10 µM; actives 0.42% (n = 310,000);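 active means B-score of calcium response area above 5 SD of library B-scores, with initial fluorescence ratio within 5 SD of library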
TRPC4 spec 2 – second check of whether TRPC6 inhibitors also affect mouse TRPC4 | actives 42% (n = 920) | inhibition, % at 10 µM | shares compounds with TRPC6 inh | HEK293 TRPC4/MOR, membrane potential dye fluorescence; channel activated by saturating DAMGO dose;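 active means compounds whose fluorescence signal differed from control wells by over 3 SD, either direction, in both duplicate plates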
TRPC4 spec – tests whether TRPC6 inhibitors also affect mouse TRPC4; HEK293 TRPC4/mu-opioid, membrane potential fluorescence; activity change, negative = inhibition, % at 10 µM; shares compounds with TRPC6 inh; actives 61% (n = 920);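 active means rise or fall in signal beyond 3 SD of buffer-only wells in both replicate plates, either sign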;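 further: integrated kinetic ratio of fluorescence range over baseline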
HEK293 MPD ctr 2-1 – second counter-screen for TRPC6 inhibitors: parental HEK293 cells. parental HEK293 membrane potential dye fluorescence; maximal acetylcholine challenge after compound addition. actives 31% (n = 920). signal change vs control, % at 10 µM. shares compounds with TRPC6 inh;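 active means membrane potential signal moving either way by over 3 SD of the maximum-effect control, in both duplicate plates, meaning non-specific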
HEK293 MPD ctr-1 – counter-screen for TRPC6 inhibitors: effect in parental HEK293 cells. actives 60% (n = 920). membrane potential signal change, % at 10 µM. parental HEK293 membrane potential dye fluorescence. shares compounds with TRPC6 inh;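 active means membrane potential signal shifting up or down by more than 3 SD of buffer-only wells, on both duplicate plates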
HEK293 MPD ctr-2 – counter-screen for TRPC6 modulators: effect in parental HEK293 cells | AID 488924 | shares compounds with TRPC6 inh | actives 51% (n = 2,400) | membrane potential signal change, % at 10 µM | membrane potential dye fluorescence;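 active means membrane potential signal moves up or down beyond 5 SD from buffer-only wells, on both duplicate plates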
HEK293 MPD ctr 2-2 – second check of TRPC6 modulator effects in parental HEK293 cells; shares compounds with TRPC6 inh; membrane potential dye fluorescence; after compound, maximal acetylcholine stimulation; inhibition, % at 10 µM; actives 14% (n = 2,400); AID 488926;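 active means membrane potential signal drops by more than 5 SD from the mean control signal, in both duplicate plates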
TRPC4 ctr mod – selectivity of TRPC6 modulators against mouse TRPC4. shares compounds with TRPC6 inh. HEK293 TRPC4/mu-opioid, membrane potential fluorescence. percent change from control (negative = decrease, positive = increase), % at 10 µM. actives 69% (n = 2,400). AID 488927;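 active means membrane potential signal moved up or down beyond 5 SD of buffer control wells, in both duplicate plates, actives on both sides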
TRPC4 ctr inh 2 – mouse TRPC4 off-target activity of TRPC6 modulators, second screen; shares compounds with TRPC6 inh; HEK293 TRPC4/mu-opioid, membrane potential dye fluorescence; stimulated with maximal-effect DAMGO; inhibition, % at 10 µM; actives 55% (n = 2,400);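 active means drop in membrane potential signal beyond 5 SD of the control wells in both duplicate plates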;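 further: TRPC4 counter screen for TRPC6 hits run under conditions tuned for TRPC6 not TRPC4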
TRPC6 inh conf – mouse TRPC6 inhibitor confirmation; shares compounds with TRPC6 inh; HEK293-TRPC6, membrane potential dye, ACh-evoked depolarization; inhibition, % at 10 µM; actives 43% (n = 3,300); AID 488960;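 active means fluorescence ratio falls more than 5 SD below the full-stimulation control mean, in both duplicate runs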;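 further: integrated fluorescence ratio of peak minus minimum over baseline after agonist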
TRPC6 act conf – confirmation of mouse TRPC6 activators | HEK293-TRPC6 membrane potential dye fluorescence, FDSS | AID 488961 | shares compounds with TRPC6 inh | actives 11% (n = 2,800) | activation, % at 10 µM;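 active means ratio signal rise beyond 5 SD above unstimulated control wells' mean, seen in both duplicate runs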
Hits are given with their value; 0 = inactive; - = not tested or not shown.

SMILES	TRPC6 inh	TRPC6 activator	TRPC4 inh	TRPC4 agonist	TRPC4 PAM	HEK293 MPD ctr-2	HEK293 MPD ctr 2-2	TRPC4 ctr mod	TRPC4 ctr inh 2	TRPC6 inh conf	TRPC6 act conf	others
CC(O)(C#CCN1CCCCC1)c1ccccc1 (centres undefined)	0	0	0	0	0	-	-	-	-	-	-
CC(=O)Cn1ncc(N2CCOCC2)c(Cl)c1=O	0	0	0	0	0	-	-	-	-	-	-
CCC(C)[C@H]1CNCCN1CCc1cc(C(F)(F)F)cc(C(F)(F)F)c1 (some centres undefined)	-7.2	0	0	0	0	-	-	-	-	0	0	TRPC4 spec 2=54%;TRPC4 spec=0;HEK293 MPD ctr 2-1=0;HEK293 MPD ctr-1=0
CC(C)CC1CCCCC1OC(=O)C[N+]1(C)CCCCC1 (centres undefined)	-8.7	0	0	0	0	-	-	-	-	87%	0	TRPC4 spec 2=0;TRPC4 spec=0;HEK293 MPD ctr 2-1=16%;HEK293 MPD ctr-1=0
CCCCCC(=O)Nc1ccc(C(=O)COC(=O)c2ccccn2)cc1	0	0	0	0	0	-	-	-	-	-	-
O=C(COc1ccc2c3c(c(=O)oc2c1)CCC3)NCc1ccccn1	-6.1	0	0	0	0	0	0	0	0	0	0
O=C(Nc1ccc(S(=O)(=O)NCc2ccccc2)cc1)Nc1ccc2c(c1)OCO2	0	0	0	0	0	-	-	-	-	-	-
O=C(Cn1c(-c2ccccc2)c[n+]2ccsc12)c1ccc(Br)cc1	-5.58	0	0	86	0	-122.5%	0	60.5%	97.0%	0	0
CN(C)CCc1cc2c(c3c1ccc1ccccc13)OCO2	-5.2	0	0	0	0	0	0	-10%	47%	0	0
COc1ccc(NS(=O)(=O)c2cccc(C(=O)O)c2)cc1	-5.4	0	0	0	0	0	0	0	0	0	0
CCN(CC)c1cc(C)c2cc(NC(=O)CNC(C)=O)ccc2n1	-5.7	0	0	0	0	-161%	59%	-28%	38%	0	0
COCCCN(C(=S)NC(=O)c1ccc(C(C)(C)C)cc1)c1c(N)n(Cc2ccccc2)c(=O)[nH]c1=O	0	0	0	0	0	-	-	-	-	-	-
CN1CCN(c2ccc(NC(=O)COc3ccccc3Cl)cc2)CC1	-9.2	0	0	0	0	-	-	-	-	0	0	TRPC4 spec 2=58%;TRPC4 spec=-11%;HEK293 MPD ctr 2-1=0;HEK293 MPD ctr-1=-186%
O=C(NC(=S)NNC(=O)c1ccccc1F)c1cccnc1	0	0	0	0	0	-	-	-	-	-	-
Cc1ccc(NC(=O)CSCC(=O)Nc2ccc(N3CCOCC3)c(Cl)c2)cc1	-5.7	0	0	0	0	0	0	0	0	0	0
Cc1noc(C)c1-c1nnc(-c2ccc(C(F)(F)F)cc2)o1	0	0	0	0	0	-	-	-	-	-	-
CN(C)CCC(=O)N1c2ccccc2Sc2ccc(Cl)cc21	-8.47	0	0	0	0	-	-	-	-	58.5%	-	TRPC4 spec 2=0;TRPC4 spec=4.2%;HEK293 MPD ctr 2-1=0;HEK293 MPD ctr-1=7.7%
CN(C)C=NCCn1c(N2CCOCC2)nc2c1c(=O)n(C)c(=O)n2C	-7.07	0	0	0	0	-273.5%	0	-44.5%	35.0%	0	0
CCCNC(=O)Cn1c(=O)/c(=C\c2ccc(-c3ccc([N+](=O)[O-])cc3)o2)s/c1=C\C(=O)C(C)(C)C	0	33	0	0	0	978%	0	274%	0	0	281%
O=C(COc1ccc2c3c(c(=O)oc2c1)CCCC3)NC(Cc1ccc(Cl)cc1)C(=O)O (centres undefined)	-7	0	0	0	0	-	-	-	-	0	0	TRPC4 spec 2=0;TRPC4 spec=4.7%;HEK293 MPD ctr 2-1=0;HEK293 MPD ctr-1=2.1%
O=C(O)COc1ccccc1C(Nc1cccnc1)c1cc(Cl)c2cccnc2c1O (centres undefined)	0	0	0	0	0	-	-	-	-	-	-
C/C(=N\NC(=S)NCCc1ccccc1)c1ccc(C)cc1	-5.3	0	0	0	0	187%	0	-15%	0	0	0
CCCCc1nc2cc(C(=O)NCc3ccccn3)ccc2o1	0	0	0	0	0	-	-	-	-	-	-
CCN(CC)CCN(Cc1cc2cc3c(cc2[nH]c1=O)OCO3)C(=S)NCc1ccco1	-5.55	0	0	0	0	0	0	0	58.0%	0	-
COC(=O)C1=C(COc2ccccc2)NC(=O)NC1c1ccc(Br)cc1 (centres undefined)	0	0	0	0	0	-	-	-	-	-	-
SMILES	TRPC6 inh	TRPC6 activator	TRPC4 inh	TRPC4 agonist	TRPC4 PAM	HEK293 MPD ctr-2	HEK293 MPD ctr 2-2	TRPC4 ctr mod	TRPC4 ctr inh 2	TRPC6 inh conf	TRPC6 act conf	others
CCn1c(SCC(=O)Nc2cccc(C)c2)nc2ccccc2c1=O	0	0	0	0	0	-	-	-	-	-	-
C=CCNC(=O)NC(=O)COC(=O)c1nc2nccc(C)n2n1	0	0	0	0	0	-	-	-	-	-	-
O=C(CN1CCN(CCN2C(=O)c3cccc4cccc(c34)C2=O)CC1)c1ccc(F)cc1	0	0	0	0	0	-	-	-	-	-	-
Cc1cc(C)cc(N(C(=O)c2csnn2)C(C(=O)NC2CCCCC2)c2ccccn2)c1 (centres undefined)	0	0	0	0	0	-	-	-	-	-	-
CCCn1cc(CN2CCC(n3nccc3NC(=O)c3ccc4c(c3)OCO4)CC2)c(C)n1	0	0	0	0	0	-	-	-	-	-	-
CCC(C(=O)OCC(=O)Nc1c(Cl)cccc1Cl)c1ccccc1 (centres undefined)	0	0	0	0	0	-	-	-	-	-	-
CN1CCN(CC#CCC(O)(c2ccccc2)C2CCCC2)CC1 (centres undefined)	0	0	0	0	0	-	-	-	-	-	-
Cc1cccn2c(=O)c3cc(C#N)c(=N)n(CCCN4CCOCC4)c3nc12	-8.6	0	0	0	0	-84%	118%	-26%	68%	57%	0
CCCn1c(=N)c(C#N)cc2c(=O)n3ccccc3nc21	-8.3	0	0	0	0	-260%	0	-44%	44%	38%	0
